Tests used:
[1] = tested on: Thromboxane-A synthase (Oryctolagus cuniculus); test: Tested in vitro against rabbit thromboxane A2 synthetase (TXA2) at 1 uM
[2] = organism: Cavia porcellus; test: In vitro bronchodilatory activity in guinea pig isolated tracheal strips; type: functional; details: Trachea
[3] = target: T1, Thromboxane-A synthase (Rattus norvegicus) (UniProt P49430); test: Tested ex vivo against TXA2 production in rat serum at 1 hr after peroral dose of 30 mg/kg and anesthetized with ether; type: functional, organism-based; parameters: dose 30 mg/kg
T1 sequence (whole entry): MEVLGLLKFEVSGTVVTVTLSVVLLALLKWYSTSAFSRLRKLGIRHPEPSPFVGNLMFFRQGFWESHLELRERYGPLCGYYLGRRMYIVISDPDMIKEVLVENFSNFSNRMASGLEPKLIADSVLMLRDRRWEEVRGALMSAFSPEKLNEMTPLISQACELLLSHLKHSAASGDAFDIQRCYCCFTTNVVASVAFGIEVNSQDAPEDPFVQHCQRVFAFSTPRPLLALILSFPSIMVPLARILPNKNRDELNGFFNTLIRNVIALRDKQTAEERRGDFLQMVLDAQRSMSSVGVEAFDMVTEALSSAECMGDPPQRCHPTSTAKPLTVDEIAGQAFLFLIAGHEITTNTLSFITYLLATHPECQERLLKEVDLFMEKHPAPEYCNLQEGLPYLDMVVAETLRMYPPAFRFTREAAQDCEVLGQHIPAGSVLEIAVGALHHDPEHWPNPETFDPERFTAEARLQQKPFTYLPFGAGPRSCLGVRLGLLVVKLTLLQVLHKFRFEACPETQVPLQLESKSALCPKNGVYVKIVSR
Procedure, shortened: (§1)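 Male SD rats (240–260 g), fasted 20 h, dosed orally with compound in 0.5% carboxymethylcellulose or vehicle alone. At 1 h, ether anesthesia and 2 mL cardiac blood taken and clotted at 37 °C for 90 min.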

[4] = target: T1, Thromboxane-A synthase (Rattus norvegicus); test: Tested ex vivo against TXA2 production in male SD rats at 1 hr after peroral dose of 30 mg/kg and anesthetized with ether; type: functional, organism-based; parameters: dose 30 mg/kg
Procedure, shortened: as §1

[5] = tested on: Rattus norvegicus; test: Tested ex vivo against serum TXB2 production at 1 hr after oral dose of 3 mg/kg of drug to rat; type: functional
Procedure, shortened: as §1

[6] = tested on: Rattus norvegicus; test: Tested ex vivo against serum TXB2 production at 1 hr after oral dose of 30 mg/kg of drug to rat; type: functional
Procedure, shortened: as §1

[7] = tested on: Cavia porcellus; test: In vivo inhibitory effect on airway constriction induced by histamine 2-5 micro g/kg iv at 1 min after 10 mg/kg iv dose of compound; type: functional
Procedure, shortened: (§2)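 Male Dunkin-Hartley guinea pigs anesthetized with pentobarbital 35 mg/kg ip, jugular vein and trachea cannulated, ventilated at 10 mL/kg, 60 strokes/min. Insufflation pressure recorded. Histamine 2–5 μg/kg iv repeated every 10 min until a reproducible control response. Compound 10 mg/kg iv 1 min before the next challenge.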

[8] = tested on: Cavia porcellus; test: In vivo inhibitory effect on airway constriction induced by histamine 2-5 ug/kg iv at 1 min after 10 mg/kg iv dose of compound; type: functional
Procedure, shortened: as §2

| inhibition [1] | IC50 [2] | inhibition [3] | Structure (SMILES) | further results |
| --- | --- | --- | --- | --- |
| 99% | 21.9 µM |  | CCCCCCCCn1nc(-c2cccnc2)c2ccccc2c1=O |  |
| 32% | 9.77 µM |  | CC(=O)OCCn1nc(-c2cccnc2)c2ccccc2c1=O |  |
| 43% | 24 µM | 77% | O=c1c2ccccc2c(-c2cccnc2)nn1CCn1cnnn1 |  |
|  | 3.39 µM |  | CC(C)n1nc(-c2cncs2)c2ccccc2c1=O | inhibition [4]: 71% |
|  | 8.32 µM | 87% | Oc1nnc(-n2ccnc2)c2ccccc12 |  |
| 95% | 10 µM |  | CCOC(=O)CCCn1nc(-c2cccnc2)c2ccccc2c1=O |  |
| 0% | 15.8 µM |  | CCn1nc(-n2cncn2)c2ccccc2c1=O |  |
| 91% | 2.29 µM | 100% | CCCCn1nc(-c2cccnc2)c2ccccc2c1=O |  |
| 73% | > 100 µM |  | O=C(O)CCCn1nc(-c2cccnc2)c2ccccc2c1=O |  |
| 13% | 40.7 µM |  | CC(=O)Cn1nc(-c2cccnc2)c2ccccc2c1=O |  |
|  | > 1000 µM | 92% | O=C(O)/C=C/c1ccc(Cn2ccnc2)cc1 [OZAGREL] | inhibition in vivo at 3 mg/kg [5]: 86%; inhibition in vivo at 30 mg/kg [6]: 92%; inhibition in vivo at 10 mg/kg [7]: 0% |
|  | 9.12 µM |  | O=c1c2ccccc2c(-c2cccnc2)nn1CCSc1ccccc1 | inhibition [4]: 52% |
| 96% | 6.17 µM |  | O=c1c2ccccc2c(-c2cccnc2)nn1CCCCSc1ncccn1 |  |
| 69% | 4.57 µM |  | O=c1c2ccccc2c(-c2cccnc2)nn1CCO |  |
| 38% | 1.2 µM | 70% | Oc1nnc(-c2cncs2)c2ccccc12 |  |
| 37% | 11 µM |  | CCn1nc(-c2cnccn2)c2ccccc2c1=O |  |
| 89% | 64.6 µM |  | CC(C)NC(=O)CCCn1nc(-c2cccnc2)c2ccccc2c1=O |  |
|  | 16.6 µM |  | Oc1nnc(-n2cncn2)c2ccccc12 |  |
| 87% | 21.9 µM |  | O=C1c2ccccc2C(=O)N1CCn1nc(-c2cccnc2)c2ccccc2c1=O |  |
| 95% | 5.89 µM |  | COC(=O)c1ccc(Cn2nc(-c3cccnc3)c3ccccc3c2=O)cc1 |  |
| 93% | 26.3 µM |  | O=c1c2ccccc2c(-c2cccnc2)nn1CCNS(=O)(=O)c1ccccc1 |  |
| 86% | 3.16 µM | 93% | CCCn1nc(-c2cccnc2)c2ccccc2c1=O |  |
| 37% | 12.3 µM |  | O=C(c1cccs1)n1nc(-c2cccnc2)c2ccccc2c1=O |  |
| 94% | 1.38 µM |  | CC(C)=CCn1nc(-c2cccnc2)c2ccccc2c1=O |  |

| inhibition [1] | IC50 [2] | inhibition [3] | Structure (SMILES) | further results |
| --- | --- | --- | --- | --- |
| 95% | 4.17 µM |  | O=c1c2ccccc2c(-c2cccnc2)nn1Cc1cccc(Cl)c1 |  |
| 87% | 3.09 µM | 82% | CC(C)n1nc(-c2cccnc2)c2ccccc2c1=O |  |
| 64% | 17 µM |  | O=C(O)c1ccc(Cn2nc(-c3cccnc3)c3ccccc3c2=O)cc1 |  |
| 37% |  |  | O=c1c2ccccc2c(-c2cccnc2)nn1CCn1ccnc1 | inhibition in vivo at 10 mg/kg [7]: 97% |
| 4% | 3.16 µM | 5% | CCn1nc(-c2nccs2)c2ccccc2c1=O |  |
| 26% | 9.55 µM |  | CCn1nc(-c2cncnc2)c2ccccc2c1=O |  |
| 13% | > 100 µM |  | O=C(O)Cn1nc(-c2cccnc2)c2ccccc2c1=O |  |
| 96% | 14.8 µM |  | O=c1c2ccccc2c(-c2cccnc2)nn1S(=O)(=O)c1ccccc1 |  |
| 97% | 2.75 µM | 80% | O=c1c2ccccc2c(-c2cccnc2)nn1C1CCCC1 |  |
|  | 2.4 µM |  | CC(C)Cn1nc(-c2cncs2)c2ccccc2c1=O |  |
| 28% | 43.7 µM | 0% | CCOC(=O)Cn1nc(-c2cccnc2)c2ccccc2c1=O |  |
| 55% | 9.33 µM |  | COCCn1nc(-c2cccnc2)c2ccccc2c1=O |  |
| 77% | 0.562 µM | 69% | CCn1nc(-c2cncs2)c2ccccc2c1=O |  |
| 53% | 5.37 µM | 72% | CCn1nc(-n2ccnc2)c2ccccc2c1=O |  |
| 29% | > 100 µM |  | NCCn1nc(-c2cccnc2)c2ccccc2c1=O |  |
|  | 4.57 µM |  | Oc1nnc(-c2nccs2)c2ccccc12 | inhibition [4]: 23% |
| 70% | 2.14 µM | 82% | C=CCn1nc(-c2cccnc2)c2ccccc2c1=O | inhibition in vivo at 10 mg/kg [7]: 100% |
|  | 10.5 µM |  | O=c1c2ccccc2c(-c2cccnc2)nn1CCSC1=NCCS1 |  |
| 98% | 0.209 µM |  | O=c1c2ccccc2c(-c2cccnc2)nn1CC1CCCCC1 |  |
| 86% | 11 µM |  | O=c1c2ccccc2c(-c2cccnc2)nn1CCSc1ncccn1 |  |
| 97% | 2.45 µM | 86% | O=c1c2ccccc2c(-c2cccnc2)nn1Cc1ccccc1 |  |
| 26% | 10.2 µM | 78% | Oc1nnc(-c2cccnc2)c2ccccc12 |  |
| 63% | 11.5 µM | 94% | Cn1nc(-c2cccnc2)c2ccccc2c1=O | inhibition in vivo at 10 mg/kg [8]: 97% |
